Results pooled from the literature.
Lines come from different studies, so protocols differ.
Target: Serine/threonine-protein kinase ULK3 (ULK3, Homo sapiens, UniProt Q6PHR2)
Sequence (Q6PHR2 1-472, as in one of the studies): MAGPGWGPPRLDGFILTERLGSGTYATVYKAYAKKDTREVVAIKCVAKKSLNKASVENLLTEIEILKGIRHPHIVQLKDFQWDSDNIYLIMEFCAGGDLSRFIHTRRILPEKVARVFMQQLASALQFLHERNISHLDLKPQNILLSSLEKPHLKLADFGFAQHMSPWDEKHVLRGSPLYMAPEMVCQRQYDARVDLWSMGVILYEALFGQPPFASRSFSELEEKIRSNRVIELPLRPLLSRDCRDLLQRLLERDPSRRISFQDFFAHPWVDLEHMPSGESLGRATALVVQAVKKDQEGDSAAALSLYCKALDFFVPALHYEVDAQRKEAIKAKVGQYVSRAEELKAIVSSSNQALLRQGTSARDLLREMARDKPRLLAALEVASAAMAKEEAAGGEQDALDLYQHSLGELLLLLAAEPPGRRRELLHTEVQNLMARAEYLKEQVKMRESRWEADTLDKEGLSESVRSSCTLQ

Structure (SMILES) | assay | setting | endpoint | value
COc1cc(Cl)c(C(=O)N[C@@H](CN[C@H]2CC[C@@H](N)CC2)Cc2ccc(C#N)cc2)cc1-c1ccc(CN[C@H](C)c2ccc(C)cc2)o1 | enzyme activity, inhibitor | 1 µM | remaining activity | 98%
Clc1ccc(Nc2nnc(Cc3ccncc3)c3ccccc23)cc1 | cell-free assay | 0.5 µM | remaining signal | 101%
C[C@@]1(Cc2ccc(C#N)cc2)C(=O)N(c2cc(Cl)cc(Cl)c2)c2ncc(C(=O)NC3(c4nc(C5CCC5)no4)CC3)n21 | cell-free assay, competition with immobilised ligand | 1 µM | remaining binding | 100%
COc1cc2c(N3CCN(C(=O)Nc4ccc(OC(C)C)cc4)CC3)ncnc2cc1OCCCN1CCCCC1 | cell-free assay | 0.5 µM | remaining signal | 101%
O=C(Nc1cnn(-c2csc(C(=O)NC3COC3)c2)c1)Nc1ccccc1Cl | enzyme activity, inhibitor | 5 µM | remaining activity | 111%
COc1cc2ncnc(Nc3ccc(F)c(Cl)c3)c2cc1OCCCN1CCOCC1 | cell-free assay | 0.5 µM | remaining signal | 108%
Nc1cnc(N2CCc3cc(S(=O)(=O)Nc4c(F)cc(Cl)cc4F)cc(N4CCCC4=O)c32)nc1 | cell-free assay, competition with immobilised ligand | 1 µM | remaining binding | 100%
Cc1sc(C(=O)NC2COC2)cc1-n1cc(NC(=O)Nc2c(F)cccc2Cl)cn1 | enzyme activity, inhibitor | 10 µM | remaining activity | 105%
COc1cccc2c(NCc3ccccc3)nc(-n3c(N)nc4ccccc43)nc12 | target engagement in cells, inhibitor, chemoproteomics | 20 mM | inhibition | -11.6%
Cc1cc(NC(=O)c2cccc3cc(-c4cccc5[nH]nc(N)c45)ccc23)ccc1F | enzyme activity, inhibitor | 0.1 µM | activity vs control | 98%
CCc1ccccc1C(=O)Nc1n[nH]c2c(C)c(F)c(C3C(C#N)=C(C)N(C)C(C)=C3C#N)cc12 | cell-free assay, competition with immobilised ligand | 1 µM | remaining binding | 82%
CCN(CC)CCNC(=O)c1c(C)[nH]c(/C=C2\C(=O)Nc3ccc(F)cc32)c1C | cell-free assay | 0.5 µM | remaining signal | 57.4%
Cc1ccc(C(=O)NCc2ccsc2)cc1C#Cc1cn(C(C)C)c2ncnc(N)c12 | enzyme activity, inhibitor | 1 µM | activity vs control | 84%
COc1cc(-c2cn(C3CCc4ccccc4N(CC(F)(F)F)C3=O)nn2)ccc1-n1ccc(C)n1 (centres unmarked) | cell-free assay, competition with immobilised ligand | 1 µM | remaining binding | 61%
